Reference: PubChem BioAssay
Active and inactive are the calls of the source.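 How the source made its calls, unless noted: active means fluorescence slope higher than the sample average by over 3 SD (cut at about -0.22 in these data, passing the limit was not always enough); inactive means the rest.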

Experiments:
[1] = inhibitors of TNFa-induced NFkB p65 translocation, primary screen, imaging, HUVEC, MLSMR starter and 10KST1 sets (AID 438;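 active means inhibition above 20% together with a positive visual image hit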;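 further: compound added about 3h40 before a 20 min TNFalpha stimulation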;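 on inhibition: signal is the nuclear over cytoplasmic p65 intensity ratio per well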); conditions: HUVEC TNFa-induced p65 nuclear translocation; cell count: measured here: nuclei count (cytotoxicity indicator), at 2.08 µM; inhibition: at 2 µM, stronger effect = higher value, 0% TNFa-plus-vehicle, 100% no-TNFa wells
[2] = reduction of polyQ htt aggregates in cells – imaging, exon1htt(103Q)mCFP cells, high-content imaging, primary screen (AID 483;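 active means visual image review flags a hit and inhibition of aggregation exceeds 20%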;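 further: compound exposure lasted 3 days before fixation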;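 on nuclei count: percent of the per-plate median nuclei count of sample wells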); conditions: exon1htt(103Q)mCFP cell line, aggregate imaging, at 2 µM; inhibition of aggregation: stronger effect = higher value; nuclei count: measured here: cell count, toxicity
[3] = endothelial E-selectin expression blockers – imaging, HUVEC, immunofluorescence, MLSMR starter and 10KST1 sets, primary screen (AID 487;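 active means visually confirmed hit in the image check and inhibition above 20%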;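 on inhibition: signal is fraction of cell area covered by stained E-selectin grains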;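 on nuclei count: 100% = median nuclei count of all wells on the same plate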); conditions: HUVEC TNFalpha-induced E-selectin immunofluorescence imaging, at 2 µM; inhibition: stronger effect = higher value; nuclei count: measured here: cell number, toxicity
[4] = biological target: Voltage-gated potassium channel subunit beta-2 (Rattus norvegicus) (UniProt P62483); experiment: inhibitors of rat Kvbeta2 reductase activity – biochemical, NADPH fluorescence, primary screen (AID 622); conditions: recombinant KvBeta, 4-cyanobenzaldehyde reduction, at 10 µM, stronger effect = higher value;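 further: slope of raw intensity against log time taken from 70 to 1610 s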
[5] = biological target: Voltage-gated potassium channel subunit beta-2 (Rattus norvegicus) (UniProt P62483); experiment: enhancers of rat Kvbeta2 NADPH turnover – biochemical, NADPH fluorescence, primary screen (AID 623;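 active means NADPH fluorescence slope more negative than the mean of all samples by about 3 SD, 99.7% confidence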;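 further: fluorescence intensity change per second fitted from 20 to 320 s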); conditions: Recombinant KvBeta, NADPH fluorescence decrease slope, 10 min; at 10 µM; stronger effect = lower value
[6] = biological target: Alpha-2C adrenergic receptor (Homo sapiens) (UniProt P18825); experiment: compounds altering alpha2C-coupled GIRK flux – cell-based, HEK293 alpha2C/GIRK1/2, thallium flux, primary screen (AID 624;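 active means fluorescence slope after compound addition differing from the mean of all screened samples at 99.7% confidence, in either direction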;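 further: slope of fluorescence ratio to pre-addition baseline per second over 15 to 24 s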); conditions: thallium flux BTC fluorescence, at 10 µM, actives lie on both sides
[7] = inhibitors of larval lipid processing in zebrafish, primary screen, whole organism, PED6 fluorescence, gall bladder and intestine (AID 686;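 active means a full or partial loss of lipid-probe fluorescence in the fish gall bladder, intestine or both, judged by eye; inactive means no fluorescence loss, or compound toxic to the fish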;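 further: larvae 5 to 7 days old with five fish per well; signal comes from phospholipase A2 cleavage of quenched PED6 carried via bile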); conditions: Zebrafish larvae PED6 lipid processing, fluorescence scoring; screened at 20 µM (by protocol)
Summary of the method: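 Incubation: overnight exposure of larvae to compound plus PED6 / Test system: live zebrafish larvae aged 5-7 days, whole organism / Amount: 5 larvae per well / Read-out basis: visual per-well fluorescence inhibition score / Signal: visual fluorescence microscopy scoring of gall bladder, gut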

[8] = blockers of RIG-like receptor reporter activation – cell-based, Sendai virus stimulus, luciferase, 10K MLSCN set, TLR/RLR signaling modifier project, primary screen (AID 602276;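 active means inhibition at or above 50% at 10 µM; inactive means inhibition below 50%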;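 further: firefly luciferase from ISG56 promoter only with Renilla not read in this screen; 0% = Sendai virus plus DMSO and 100% = medium plus DMSO without virus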); conditions: HEK293 RL24 IRF3 luciferase reporter, at 10 µM, stronger effect = higher value
[9] = TLR3 IRF3 reporter activation blockers – cell-based, poly I:C stimulus, luciferase, 10K MLSCN set, primary screen (AID 602277;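 active means inhibition of the reporter signal at or above 50%; inactive means inhibition below 50%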); conditions: HEK293-TLR3 RL24 IRF3 luciferase reporter, at 10 µM, stronger effect = higher value

Alpha-2C adrenergic receptor (Homo sapiens), sequence (P18825 whole entry, looked up): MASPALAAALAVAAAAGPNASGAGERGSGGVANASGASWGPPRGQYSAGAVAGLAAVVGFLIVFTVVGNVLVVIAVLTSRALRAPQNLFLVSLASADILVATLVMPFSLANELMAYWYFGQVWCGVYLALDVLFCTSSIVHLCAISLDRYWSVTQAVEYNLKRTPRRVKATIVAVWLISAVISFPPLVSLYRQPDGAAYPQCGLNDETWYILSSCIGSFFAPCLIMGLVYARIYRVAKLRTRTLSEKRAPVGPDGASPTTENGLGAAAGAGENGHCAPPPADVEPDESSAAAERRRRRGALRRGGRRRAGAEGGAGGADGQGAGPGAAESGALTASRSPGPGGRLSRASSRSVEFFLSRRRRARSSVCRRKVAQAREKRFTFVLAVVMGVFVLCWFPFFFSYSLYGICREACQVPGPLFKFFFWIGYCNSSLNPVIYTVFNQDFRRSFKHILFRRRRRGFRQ
Voltage-gated potassium channel subunit beta-2 (Rattus norvegicus), sequence (P62483 whole entry, looked up): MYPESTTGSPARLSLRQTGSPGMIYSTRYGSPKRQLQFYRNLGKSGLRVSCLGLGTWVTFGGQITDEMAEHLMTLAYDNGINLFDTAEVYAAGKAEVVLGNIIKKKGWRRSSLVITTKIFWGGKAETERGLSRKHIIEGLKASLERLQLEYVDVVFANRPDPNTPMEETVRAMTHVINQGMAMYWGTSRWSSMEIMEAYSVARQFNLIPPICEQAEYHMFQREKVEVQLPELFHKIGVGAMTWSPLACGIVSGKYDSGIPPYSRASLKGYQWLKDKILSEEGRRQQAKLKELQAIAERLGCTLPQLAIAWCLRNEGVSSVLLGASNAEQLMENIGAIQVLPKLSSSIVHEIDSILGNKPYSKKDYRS

Structure (SMILES)	cell count [1]	inhibition [1]	inhibition of aggregation [2]	nuclei count [2]	inhibition [3]	nuclei count [3]	fluorescence slope [4]	NADPH fluorescence slope [5]	slope [6]	outcome [7]	inhibition [8]	inhibition [9]
O=S(=O)(Nn1cnnc1)c1ccccc1Cl	647	4.3% (inactive)	-12.3% (inactive)	99%	45.5% (inactive)	81.7%	-0.402 (inactive)	-8.6e-06 (inactive)	0.00434 (inactive)	inactive	-7.35% (inactive)	-10.4% (inactive)
CCOC(=O)/C=C1\SCC(=O)N1Cc1nnc(-c2ccccc2Br)o1	505	0.5% (inactive)	-7.7% (inactive)	98.7%	-51.5% (inactive)	123%	-0.452 (inactive)	-5.3e-05 (inactive)	0.00466 (inactive)	inactive	12.8% (inactive)	10.1% (inactive)
COc1ccccc1N1CCN(C(=O)c2cc(-c3ccc(Cl)c(Cl)c3)on2)CC1	430	5.1% (inactive)	-5.8% (inactive)	97.3%	-17.9% (inactive)	102%	-0.407 (inactive)	-7.4e-05 (inactive)	0.00441 (inactive)	inactive	1.29% (inactive)	-2.55% (inactive)
O=C(Nc1ccccc1Cl)c1c(F)c(F)c(F)c(F)c1F	407	5.5% (inactive)	2.9% (inactive)	103%	-166% (inactive)	116%	-0.479 (inactive)	-3e-05 (inactive)	0.00592 (inactive)	inactive	-7.6% (inactive)	-12.7% (inactive)
OC(CNCCc1ccccc1)c1ccccc1 (stereo unspecified)	586	11% (inactive)	14.9% (inactive)	91.9%	48.6% (inactive)	55.2%	-0.37 (inactive)	-7.3e-05 (inactive)	0.00466 (inactive)	inactive	11.9% (inactive)	15.7% (inactive)
O=C(CN1CCN(c2nc(-c3ccc(Cl)cc3)cs2)CC1)NCc1ccco1	638	-7.3% (inactive)	9.3% (inactive)	90.1%	-53.5% (inactive)	108%	-0.463 (inactive)	-3.9e-05 (inactive)	0.00435 (inactive)	inactive	-3.86% (inactive)	98.3% (active)
COc1ccccc1CNC(=O)C(C)NS(=O)(=O)c1ccccc1 (stereo unspecified)	295	-11.3% (inactive)	-13.2% (inactive)	107%	-11.2% (inactive)	78%	-0.406 (inactive)	2.3e-06 (inactive)	0.00647 (inactive)	inactive	-0.773% (inactive)	1.85% (inactive)
COc1ccc(OC)c(NC(=O)CS(=O)(=O)c2ccccc2)c1	410	-0.6% (inactive)	-1.6% (inactive)	107%	-66.5% (inactive)	121%	-0.438 (inactive)	1.3e-05 (inactive)	0.00539 (inactive)	inactive	-3.16% (inactive)	6.62% (inactive)
Cc1cc(=O)n2[nH]c(-c3ccc(Cl)cc3)cc2n1	540	-2.9% (inactive)	0% (inactive)	87.6%	46.6% (inactive)	69.3%	-0.42 (inactive)	-3.9e-05 (inactive)	0.0052 (inactive)	inactive	-16.8% (inactive)	-40.2% (inactive)
CSc1ncc(Cl)c(C(=O)Nc2ccc(S(=O)(=O)N3CCOCC3)cc2)n1	288	-0.8% (inactive)	-8.6% (inactive)	101%	2.7% (inactive)	131%	-0.433 (inactive)	-5.7e-05 (inactive)	0.00479 (inactive)	inactive	4.78% (inactive)	0.446% (inactive)
O=C(CSc1nnc(-c2ccco2)n1CC1CCCO1)N1CCCCC1 (stereo unspecified)	375	1.4% (inactive)	9.7% (inactive)	102%	-41% (inactive)	107%	-0.378 (inactive)	-6.2e-05 (inactive)	0.00431 (inactive)	inactive	13.1% (inactive)	11.6% (inactive)
Cc1ccc(S(=O)(=O)NCC(c2cccnc2)N(C)C)cc1 (stereo unspecified)	453	-1.9% (inactive)	2.5% (inactive)	106%	-33.6% (inactive)	127%	-0.464 (inactive)	-9.5e-06 (inactive)	0.00528 (inactive)	inactive	7.09% (inactive)	15.6% (inactive)
Cc1nc(-c2ccccc2)sc1C(N)=O	424	4.7% (inactive)	25.4% (inactive)	104%	-40.1% (inactive)	117%	-0.524 (inactive)	1.6e-05 (inactive)	0.0052 (inactive)	inactive	-21.5% (inactive)	-49.1% (inactive)
